This passage reports Schizont size and IC50 results from ChEMBL document CHEMBL1789904, “Imaging of Plasmodium liver stages to drive next-generation antimalarial drug discovery” (Science, 2011).

This test relates to Plasmodium yoelii. The test can be described thus: NOVARTIS: Antimalarial liver stage activity measured as reduction in Plasmodium yoelii schizont area in HepG2-A16-CD81 cells by immuno-fluorescence, and median schizont size at 10uM compound concentration. Format: functional, organism-based. As to conditions: for IC50: Plasmodium yoelii, HepG2-A16-CD81. The essentials: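 Host and parasite nuclei stained with Hoechst 33342, parasites with αPyHSP70 antibody; 25 images per well by high-content imaging; median parasite (schizont) area measured by automated image analysis, ~50 schizonts per experiment, two or more independent experiments.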

As for `Clc1ncnc2ncn(Cc3ccccc3)c12`, the Schizont size stood at 220.34 um and the IC50 (in general, the concentration that gives 50% inhibition) is over 10 µM.

As for `O=[N+]([O-])c1ccc(N2CCCN(C(=S)Nc3ccc(F)cc3Br)CC2)nc1`, the Schizont size came to 120.24 um and the IC50 was found to be 4.62 µM.

In the case of `CCOC(=O)c1c(CSc2ccccc2)oc2cc(CN(C)C)c(O)c(Cl)c12`, the Schizont size is recorded as 188.08 um and the IC50 turned out to be 7.2 µM. On the same counts, the results for `COc1ccc(C(c2ccc(N(C)C)cc2)c2ccc(N(C)C)cc2)cc1` are 172.95 um and over 10 µM. On the same counts, the results for `COc1cccc(NC(=O)Cn2c(C)c(C#N)c3ccccc32)c1` are 134.12 um and over 9.96 µM. The corresponding values for `CCc1ccccc1NC(C)=O` are 188.81 um and over 10 µM. The molecule `O=C(O)Cn1cnc2nc3n(c2c1=O)CCC3` returned a Schizont size of 183.18 um and an IC50 of over 0.77 µM. In turn, `CCOC(=O)C1(CC)CC(C)(C(=O)C[n+]2cccc(Br)c2)OC1=O.[Br-]` (stereo not given) had a Schizont size of 178.59 um and an IC50 of over 10 µM. On the same counts, the results for `CCc1c(C#N)c(N)nc(SCC(=O)c2ccc(C)cc2)c1C#N` are 189.13 um and over 10 µM.

In turn, `CCN(c1ccccc1)S(=O)(=O)c1ccc(F)c(C(=O)Nc2c(C)cccc2C)c1` returned a Schizont size of 234.32 um and an IC50 of over 10 µM.

In turn, `CCCCOc1ccc(C2C3CCCC=C3C(C#N)=C(N)C2(C#N)C#N)cc1` (stereo not given) yielded a Schizont size of 213.66 um and an IC50 of over 10 µM. Molecule `COC(=O)C1=CNC=C(C(=O)OC)C1c1cc(OC)c(OC)c(OC)c1` came in with a Schizont size of 216.47 um and an IC50 of over 10 µM. `NC(Cc1ccccc1)C(=O)N1CCn2c(nc(-c3ccccc3)c2Nc2ccc3c(c2)OCO3)C1` (stereo not given) gave an IC50 of 0.00185 µM. That is a single-digit nanomolar value. On to `Cc1cccc(C)c1N(CC(=O)NCc1ccco1)S(C)(=O)=O`, for which the Schizont size stood at 194.24 um and the IC50 is over 10 µM. Molecule `CC(=O)N(C)C1=C(N2CCCC2)C(=O)c2ccccc2C1=O` came in with a Schizont size of 123.79 um and an IC50 of 4.95 µM. On the same counts, the results for `Cc1nc2ccccc2c(=O)n1-c1ccc([N+](=O)[O-])cc1` are 246.01 um and over 10 µM. On the same counts, the results for `O=C(O)c1c[nH]c2cc(N3CCCCCC3)c(F)cc2c1=O` are 224.51 um and over 10 µM.

`Cc1ccc(OCC(=O)Nc2cccc(-c3nc4ncccc4o3)c2)cc1C` registered a Schizont size of 160.01 um and an IC50 of over 10 µM. For `COC(=O)c1ccc(C2C3=C(O)CC(c4ccco4)CC3=Nc3ccccc3N2C(=O)c2ccccc2)cc1` (stereo not given), the Schizont size is recorded as 140.38 um and the IC50 was over 4.78 µM.

In turn, `N#CCSc1nc2ccccc2c2nc(CCc3c[nH]c4ccccc34)nn12` had a Schizont size of 221.17 um and an IC50 of over 10 µM. On the same counts, the results for `Cc1ccc(S(=O)(=O)Nc2nc3n(n2)C(c2ccccc2)C=C(c2ccccc2)N3)cc1` (stereo not given) are 198.42 um and over 10 µM. On the same counts, the results for `COc1ccc2[nH]c(SCC(=O)Nc3cccc(NC(=O)CSc4nc5cc(OC)ccc5[nH]4)n3)nc2c1` are 180.05 um and over 9.29 µM. The molecule `O=C(C1CC1)N1CCc2cc(Br)cc(S(=O)(=O)N3CCCC3)c21` showed a Schizont size of 164.5 um and an IC50 of over 10 µM.

For the molecule `Cc1c(C#N)c2ccccc2n1CC(=O)Nc1ccc(Br)cc1`, the Schizont size was determined as 158.02 um and the IC50 is over 10 µM.

The molecule `CCCCn1c(NN=C2C(=O)Nc3ccccc32)nc2c1c(=O)[nH]c(=O)n2C` gave a Schizont size of 172.53 um and an IC50 of over 10 µM. On the same counts, the results for `Cn1cnnc1SCC(=O)Nc1ccccc1C(F)(F)F` are 204.16 um and over 10 µM. The corresponding values for `COc1cc(OC)c(NC(=O)C2c3ccccc3C(=O)N(C)C2c2ccc(OC)c(OC)c2)cc1Cl` (stereo not given) are 165.85 um and over 9.13 µM.

With `O=C1Nc2ccccc2C12Nc1ccccc1-c1nc3ccccc3n12` (stereo not given), the Schizont size came out at 165.43 um and the IC50 was over 10 µM. On the same counts, the results for `COc1ccc(NC(=O)COc2ccccc2C(C)C)c(OC)c1` are 202.59 um and over 10 µM. The corresponding values for `CCCn1c(-c2cccc(Br)c2)nc2ccccc21` are 198.63 um and over 8.91 µM. On the same counts, the results for `CCc1noc(C)c1C(=O)NCCN1Cc2ccccc2OC(c2ccsc2)C1` (stereo not given) are 227.75 um and over 10 µM. `COc1ccc(C2CC(=O)C3=C(C2)NC(C)=C(C(=O)OC2CCCC2)C3c2ccc([N+](=O)[O-])cc2)cc1OC` (stereo not given) displayed a Schizont size of 103.85 um and an IC50 of 3.92 µM. The corresponding values for `CC(C)(C)c1ccc(Oc2ccc(N3C(=O)C4CC=CCC4C3=O)cc2)cc1` (stereo not given) are 180.99 um and over 10 µM.

Molecule `O=C(c1ccc2nc(N3CCCCC3)sc2c1)N1CCN(Cc2ccc3c(c2)OCO3)CC1` returned a Schizont size of 168.67 um and an IC50 of over 9.22 µM. Regarding `O=C(Nc1ccc(-c2nc3cc(NC(=O)c4cccc([N+](=O)[O-])c4)ccc3[nH]2)cc1)c1cccc([N+](=O)[O-])c1`, the Schizont size was found to be 101.45 um and the IC50 was over 0.94 µM.

In turn, `CCc1c(C)c(C#N)c2nc3ccccc3n2c1NCc1ccccc1` showed a Schizont size of 126.09 um and an IC50 of over 9.6 µM.

`COc1ccccc1Cc1nc2ccccc2nc1SCC(=O)Nc1cccc(C(F)(F)F)c1` gave a Schizont size of 187.88 um and an IC50 of over 10 µM. The corresponding values for `CCCC1(CCC)NC(=S)N(c2ccc(C)c(C)c2)N1` are 233.59 um and over 10 µM.

`Nc1nonc1-n1nnc(C(=O)NN=Cc2ccc(F)c(Br)c2)c1-c1ccc([N+](=O)[O-])cc1` gave a Schizont size of 246.12 um and an IC50 of over 10 µM. On the same counts, the results for `COc1ccc(C2CC3=NC(C)=C(C(=O)OC(C)C)C(c4ccccc4OC)C3=C(O)C2)cc1OC` (stereo not given) are 182.03 um and over 10 µM. On the same counts, the results for `CCOC(=O)c1c(CNC)n(C)c2cc(Br)c(O)cc12.O=CO.O=CO` are 175.56 um and over 10 µM. The corresponding values for `COc1ccc2c(C)nc(Nc3nc(C)cc(-c4ccccc4)n3)nc2c1` are 170.24 um and 6.66 µM. Regarding `COC(=O)c1cc(NC(=S)NC(=O)c2c(OC)cccc2OC)cc(C(=O)OC)c1`, the Schizont size was 216.06 um and the IC50 is over 10 µM. Take `Cc1ccc(-c2cc(C(=O)OCC(=O)c3cccc([N+](=O)[O-])c3)c3cc(C)ccc3n2)cc1`: the Schizont size worked out at 180.05 um and the IC50 was over 10 µM.

`CCN(CC)c1ccc(N=Cc2ccc(Sc3nc4ccccc4s3)o2)cc1` had a Schizont size of 152.6 um and an IC50 of over 10 µM. The molecule `[Cl-].c1ccc(Cc2cc[n+](Cc3ccccc3)cc2)cc1` yielded a Schizont size of 127.34 um and an IC50 of 4.52 µM. The corresponding values for `Cc1c(Cl)cccc1N1C(=O)C2C3c4ccccc4C(c4ccccc43)C2C1=O` (stereo not given) are 158.75 um and over 10 µM.

`O=C(Cc1cccs1)N1CCN(c2ccccn2)CC1` displayed a Schizont size of 189.55 um and an IC50 of over 10 µM. The molecule `CCOc1ccc(NC(=O)C(C)Sc2nc3ccccc3[nH]2)cc1` (stereo not given) yielded a Schizont size of 194.87 um and an IC50 of over 10 µM. The corresponding values for `COc1ccc2[nH]c(=O)c(CN(C(=S)Nc3ccccc3OC)C3CCCC3)cc2c1` are 157.5 um and over 9.74 µM. With `CCSc1ccc2ccccc2[n+]1CC.[I-]`, the Schizont size was determined as 209.06 um and the IC50 was over 10 µM. The corresponding values for `N#Cc1c2c(c(N3CCN(Cc4ccccc4)CC3)n3c1nc1ccccc13)CCC2` are 241.42 um and over 10 µM.

On to `CC(=O)Nc1ccc(-c2nc(-c3ccc(Oc4ccc(-c5[nH]c(-c6ccc(NC(C)=O)cc6)nc5-c5ccccc5)cc4)cc3)c(-c3ccccc3)[nH]2)cc1`, for which the Schizont size is listed as 112.31 um and the IC50 was over 3.73 µM.

The molecule `O=C1CC(c2ccccc2)CC2=C1C(c1ccccc1[N+](=O)[O-])Nc1ccccc1N2` (stereo not given) came in with a Schizont size of 201.65 um and an IC50 of over 10 µM. The molecule `O=C(c1cc2nc(-c3ccccc3)cc(C(F)(F)F)n2n1)N1CCN(Cc2ccccc2)CC1` displayed a Schizont size of 148.94 um and an IC50 of over 10 µM. The corresponding values for `Fc1ccc(-c2cn3c([n+]2-c2ccccc2)SCC3)cc1.[Br-]` are 131.2 um and over 4.3 µM. Take `Cc1cccc(C(=O)NCc2nnc(S)n2-c2cccc(C(F)(F)F)c2)c1`: the Schizont size was 210.73 um and the IC50 was over 10 µM. The corresponding values for `N#Cc1c2c(c(N3CCN(c4ccccn4)CC3)n3c1nc1ccccc13)CCC2` are 174.41 um and over 10 µM.

With `CCOc1ccc(N(C(=O)C2COc3ccccc3O2)C(C(=O)NC2CCCCC2)c2cn(C)nc2C)cc1` (stereo not given), the Schizont size turned out to be 191.42 um and the IC50 was over 10 µM. The corresponding values for `CCOC(=O)c1ccc(OCC2c3cc(OC)c(OC)cc3CCN2C(=O)c2ccc([N+](=O)[O-])cc2)cc1` (stereo not given) are 226.39 um and over 10 µM. The corresponding values for `N#CC1=C(N)Oc2c3c(c4ccccc4c2C1c1ccc(F)cc1)C(c1ccc(F)cc1)C(C#N)=C(N)O3` (stereo not given) are 105.63 um and 3.93 µM. `CCCCSCC(O)CN1CCCCC1` (stereo not given) displayed a Schizont size of 191.22 um and an IC50 of over 10 µM. The molecule `Cc1ccc(NC(=O)C2C3C=CC4(O3)C2C(=O)N(CCCN2CCOCC2)C4C(=O)NC2CCCC(C)C2C)cc1Cl.Cl` (stereo not given) returned a Schizont size of 196.54 um and an IC50 of over 10 µM.
